In paper PMC5771089 (Theranostics, 2018):

Experiments:
[1] = target: biotinylated BSA (serum albumin) (Bos taurus, UniProt P02769); experiment: Kinetic binding assay by biolayer interferometry; design: species or system bovine
Outline: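 Biolayer interferometry on streptavidin biosensors. Steps: PBS baseline 60 s; biotin-BSA load (1 µg/mL) 600 s; PBS 60 s; biocytin quench (1 µg/mL) 180 s; PBS 60 s; test compound association 600 s; dissociation 600 s. Nonspecific signal subtracted, taken from BSA-loaded sensor in buffer alone and blank sensor with analyte.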

[2] = tested on: HCT116/SSTR2 (SSTR2+) and HCT116 (SSTR2-) cells; experiment: Cell uptake/internalization; type: cell-based, human
Outline: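 HCT116/SSTR2 (transfected) and parental HCT116 cells grown in McCoy's 5A with 10% FBS at 37 °C, 5% CO2. 10^5 cells/well plated 24 h ahead, PBS-washed, then given 18.5 KBq/well 86Y-labelled tracer in 0.5 mL medium with 1% (w/v) HSA. At each time point: PBS wash, then 0.1 M NaOH lysis. For internalized fraction, surface tracer stripped first with 1 min glycine 50 mM/NaCl 100 mM, pH 2.8. Gamma-counted as % of added activity; triplicates; blocking at 24 h.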

[3] = tested on: HCT116/SSTR2 tumor xenografts; experiment: In vivo PET in HCT116/SSTR2 xenografts; design: species or system mouse

Sequence of biotinylated BSA (serum albumin) (P02769 25-607): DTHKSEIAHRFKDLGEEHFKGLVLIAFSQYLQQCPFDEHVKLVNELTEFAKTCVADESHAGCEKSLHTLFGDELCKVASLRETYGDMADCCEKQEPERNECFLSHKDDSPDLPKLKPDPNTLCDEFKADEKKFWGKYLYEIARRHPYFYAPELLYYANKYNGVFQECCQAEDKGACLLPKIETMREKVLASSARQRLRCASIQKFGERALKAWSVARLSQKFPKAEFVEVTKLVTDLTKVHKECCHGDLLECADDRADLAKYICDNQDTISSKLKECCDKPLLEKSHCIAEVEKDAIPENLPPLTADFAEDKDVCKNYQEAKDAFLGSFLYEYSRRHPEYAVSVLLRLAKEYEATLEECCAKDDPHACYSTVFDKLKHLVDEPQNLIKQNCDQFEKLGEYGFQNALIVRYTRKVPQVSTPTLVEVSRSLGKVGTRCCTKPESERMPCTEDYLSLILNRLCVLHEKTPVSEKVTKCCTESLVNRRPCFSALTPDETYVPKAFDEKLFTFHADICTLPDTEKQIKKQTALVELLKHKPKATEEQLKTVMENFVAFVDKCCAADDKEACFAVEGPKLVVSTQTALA

Compound	Kd [1]	Cell uptake (percent of added radioactivity) ([2]; HCT116/SSTR2 cells, 24 h, 18.5 KBq/well, medium with 1% (w/v) HSA, triplicate)	Uptake/internalization in SSTR2 positive vs SSTR2 negative cells ([2]; HCT116/SSTR2 vs HCT116, 1% HSA, p < 0.001)	Amount retained in the blood compared to ^86Y-TATE ([3]; 1 h p.i., PET quantification)	Tumor exposure to the radioisotope (AUC) compared to ^86Y-TATE ([3]; AUC of tumor radioactivity over time, non-decay corrected data)	Increase of half-life in the blood compared to ^86Y-TATE ([3]; PET quantification, i.v. 0.92 MBq (4 nmol))
Cc1cc(-c2ccc(NC(=O)[C@H](CCCCNC(=O)CCN3C(=O)CC(SCC(=O)N[C@H](Cc4ccccc4)C(=O)N[C@H]4CSSC[C@@H](C(=O)N[C@H](C(=O)O)[C@@H](C)O)NC(=O)[C@H]([C@@H](C)O)NC(=O)[C@H](CCCCN)NC(=O)[C@@H](Cc5c[nH]c6ccccc56)NC(=O)[C@H](Cc5ccc(O)cc5)NC4=O)C3=O)NC(=O)CN3CCN(CC(=O)O)CCN(CC(=O)O)CCN(CC(=O)O)CC3)c(C)c2)ccc1N=Nc1ccc2c(S(=O)(=O)O)cc(S(=O)(=O)O)c(N)c2c1O (stereo partly drawn) [EB-TATE]	4.8 µM	–	–	–	–	–
Cc1cc(-c2ccc(NC(=O)[C@H](CCCCNC(=O)CCN3C(=O)CC(SCC(=O)N[C@H](Cc4ccccc4)C(=O)N[C@H]4CSSC[C@@H](C(=O)N[C@H](C(=O)O)[C@@H](C)O)NC(=O)[C@H]([C@@H](C)O)NC(=O)[C@H](CCCCN)NC(=O)[C@@H](Cc5c[nH]c6ccccc56)NC(=O)[C@H](Cc5ccc(O)cc5)NC4=O)C3=O)NC(=O)CN3CCN(CC(=O)O)CCN(CC(=O)O)CCN(CC(=O)O)CC3)c(C)c2)ccc1N=Nc1ccc2c(S(=O)(=O)O)cc(S(=O)(=O)O)c(N)c2c1O (stereo partly drawn) [^86Y-EB-TATE, metal not drawn]	–	12.05±0.67%	significantly higher	4 fold	approximately 6 fold	2 fold
